The values that follow come from ChEMBL document CHEMBL1142984, “Stabilization of G-quadruplex DNA and down-regulation of oncogene c-myc by quindoline derivatives” (J Med Chem, 2007).

Active and inactive are the calls of the source. No cut-off for these calls is given here.

Assay [1] can be described thus: Inhibition of Pu27-13, 14 oligomer hybridization with Pu27rev at 36 uM by PCR stop assay. An outline of the steps:
(§1)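 Test oligomer plus complementary strand ([…]) in 1×PCR buffer with 0.16 mM dNTP, 2.5 U Taq and derivative […]. Cycling: 94 C 3 min, then 30 cycles of 94 C 30 s, 58 C 30 s, 72 C 30 s. Products run on 15% nondenaturing polyacrylamide in 1×TBE, silver stained; quadruplex stabilization blocks extension.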

A short description of assay [2]: Stabilization of Pu27 oligomer by inducing G-quadruplex formation assessed as inhibition of hybridization with Pu27rev by PCR stop assay. An outline of the steps:
as §1

In assay [3] the test system is HepG2. Kind of assay: Growth inhibition in HepG2 cells after 7 days. It counts as functional, cell-based. The conditions noted are these: Homo sapiens, HepG2, 168 h. An outline of the steps:
(§2)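 Hep G2 cells in RPMI-1640 with 10% FBS at 37 C, 5% CO2. About 5000 cells seeded; compound ([…], freshly dissolved) added 24 h after plating and re-added at day 5. Cell counts and viability by trypan blue exclusion daily, days 1 to 8. IC50 calculated at days 5 and 7 of treatment.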

For assay [4], the system named is HepG2. Put plainly: Inhibition of c-myc expression in HepG2 cells at 50 uM. The assay is classed as functional, cell-based. Particulars: Homo sapiens. An outline of the steps:
(§3)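 About 5 × 10^5 Hep G2 cells seeded, treated 24 h after plating with derivative (6.25 to 100 µM) for 24 h. Total RNA extracted and reverse transcribed at 42 C for 60 min. PCR used […], 500 µM dNTPs, 36 cycles (95/50/72 C, 1 min each). Products read on 1.5% agarose against β-actin.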

The nature of assay [5]: Inhibition of Pu27 oligomer hybridization with Pu27rev at 6 uM by PCR stop assay. An outline of the steps:
as §1

For another assay, the system named is Ramos. Put plainly: Inhibition of c-myc expression in Ramos cells at 10 uM. It counts as functional, cell-based. Particulars: Homo sapiens. An outline of the steps: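 Ramos cells (about 1 × 105 seeded) treated with derivative at […] and harvested 24 h later alongside untreated cells. RNA reverse transcribed at 42 C for 60 min. PCR used […], 36 cycles (95/50/72 C, 1 min each). Products resolved on 1.5% agarose.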

In assay [6] the test system is HepG2. Put plainly: Growth inhibition in HepG2 cells after 5 days. It counts as functional, cell-based. The conditions noted are these: Homo sapiens, HepG2, 120 h. An outline of the steps: as §2
Assay [7] is described as follows: Inhibition of Pu27 oligomer hybridization with Pu27rev at 36 uM by PCR stop assay. An outline of the steps: as §1
Assay [8] can be described thus: Inhibition of Pu27 oligomer hybridization with Pu27rev at 18 uM by PCR stop assay. An outline of the steps: as §1
Assay [9] deals with HepG2. Put plainly: Inhibition of c-myc expression in HepG2 cells at 100 uM. It counts as functional, cell-based. The conditions noted are these: Homo sapiens. An outline of the steps: as §3

What is called IC50 is the concentration at which inhibition is half-maximal. Read a low IC50 as higher potency. Take `CCN(CC)CCNc1c2ccccc2nc2c1[nH]c1ccccc12`: the outcome in assay [1] was inactive. Also, the outcome (in assay [2]; in the assay with HepG2 [4]; in assay [5]; with Ramos) was Active. Further, the IC50 in the assay on HepG2 [3] was determined as 300 nM; in the assay on HepG2 [6], 200 nM.
For `OCCNc1c2ccccc2nc2c1[nH]c1ccccc12`, the outcome in assay [7] and in [2] was Active. Also, the result in assay [1] was inactive.
In the case of `CN(C)CCCNc1c2ccccc2nc2c1[nH]c1ccccc12`, in assay [1], the outcome was inactive. The result in assay [2] and in [8] was Active.
In the case of `CCN(CC)CCNc1c2ccccc2nc2c1oc1ccccc12`, in assay [1], the outcome was inactive. Moreover, the result in assay [2] and in assay [8] was Active.
As for `CN(C)CCNc1c2ccccc2nc2c1oc1ccccc12`, the outcome in [1] was inactive. Moreover, the result in assay [2] and in assay [8] was Active.
Turning to `CN(C)CCNc1c2ccccc2nc2c1[nH]c1ccccc12`, in assay [1], the result was inactive. Further, the outcome in [2] and in [8] was Active.
Take `OCCCNc1c2ccccc2nc2c1[nH]c1ccccc12`: the result (in [7]; in assay [2]; in the assay with HepG2 [9]; with Ramos) was Active. The result in [1] was inactive. Moreover, the values for the IC50 with HepG2 [3] and in the assay on HepG2 [6] were 1300 nM and 1000 nM, respectively.
As for `OCCCNc1c2ccccc2nc2c1oc1ccccc12`, the outcome in [7] and in assay [2] was Active. Moreover, the result in assay [1] was inactive.
Take `CN(C)CCCNc1c2ccccc2nc2c1oc1ccccc12`: the outcome in assay [1] was inactive. Besides, the outcome in [2] and in assay [8] was Active.
As to `OCCNc1c2ccccc2nc2c1oc1ccccc12`, the result in [7] and in assay [2] was Active. The result in assay [1] was inactive.
